Results: paper PMC7111685 (Phytochemistry, 2015)

What was measured:
[1] = Cytotoxicity assay; type: cell-based; conditions: African green monkey, Vero cells
How it was run: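 Vero cells grown in DMEM with 10% FBS and penicillin/streptomycin, plated at 1 × 10^5 cells/well and grown 24 h. Exposed 48 h to various concentrations of test compound, final DMSO under 0.05% (v/v). MTT solution (2 mg/mL) added for 4 h, supernatant removed, formazan dissolved in DMSO, absorbance read at 550 nm. Viability expressed relative to control wells; CC50 by regression analysis.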

[2] = system: porcine epidemic diarrhea virus (PEDV); test: Cytopathic effect; type: cell-based
How it was run: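 Vero cells (DMEM, 10% FBS, penicillin/streptomycin) seeded at 1 × 10^5 cells/well and PBS-washed a day later. Near-confluent monolayers were inoculated with PEDV at 0.01 MOI for 2 h, then given DMEM with various concentrations of test compound. After 72 h at 37 °C, 5% CO2, MTT solution (2 mg/mL) was added for 4 h. EC50 came from regression analysis; SI = CC50/EC50.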

EC50 ([2]; Porcine epidemic diarrhea virus, Vero, 72 h): 5.58 ± 0.53 µM
Structure (SMILES): O=c1cnn([C@@H]2O[C@H](CO)[C@@H](O)[C@H]2O)c(=O)[nH]1 [Compound 6-Azauridine, 6-Azauridine]
CC50 at 48 h [1]: 44.5 ± 6.11 µM
SI ([2]; selective index, SI = CC50/EC50): 7.98 ± 0.37
